# In the library only some 3.1% were active in any assay of this set; here they are far more common.
# hERG protect: hERG (human) protection from proarrhythmic block. 310,000 tested, 0.51% active. activation (rescue from dofetilide block), less the hit threshold, % at 10 µM. CHO-hERG, FluxOR thallium flux, dofetilide IC70 present;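 active = activation above the mean of controls blocked by dofetilide plus 5 SD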;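 also: thallium influx through hERG after potassium depolarization seen as dye fluorescence rise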
# KCNK9 inh: inhibitors of human KCNK9 two-pore domain potassium channel | HEK293 KCNK9, FluxOR thallium flux fluorescence; active compounds read low | 310,000 tested, 1.2% active | AID 488922 | B-score at 10 µM | Q9NPC2;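 active = ratio B-score over 3 SD below the library mean, with starting fluorescence within 5 SD of its mean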;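 also: negative B-score means less thallium flux so channel inhibition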
# KCNK3 block: human KCNK3 channel inhibition, primary screen; AID 602410; B-score at 10 µM; 340,000 tested, 0.84% active; CHO-KCNK3 thallium flux, FluxOR fluorescence; active compounds read low; O14649;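 active = B-score under library mean minus 4 SD, starting fluorescence ratio at most library mean plus 5 SD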;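 also: more negative B-score means stronger inhibition of thallium flux through KCNK3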
# Target sequence (O14649 whole entry, looked up): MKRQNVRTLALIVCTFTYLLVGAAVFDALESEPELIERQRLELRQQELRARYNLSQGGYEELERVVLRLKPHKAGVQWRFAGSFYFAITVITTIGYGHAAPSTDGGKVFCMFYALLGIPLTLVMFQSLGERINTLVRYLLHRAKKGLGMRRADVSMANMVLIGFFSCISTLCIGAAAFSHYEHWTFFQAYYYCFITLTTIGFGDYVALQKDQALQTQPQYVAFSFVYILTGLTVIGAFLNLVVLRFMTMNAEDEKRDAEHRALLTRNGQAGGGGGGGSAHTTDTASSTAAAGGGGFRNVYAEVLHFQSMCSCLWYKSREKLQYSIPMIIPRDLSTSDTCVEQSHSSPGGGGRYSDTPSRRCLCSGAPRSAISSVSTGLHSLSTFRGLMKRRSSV
# KCNQ1 block: human KCNQ1 channel inhibition; P51787; CHO-K1 KCNQ1, FluxOR thallium flux fluorescence; active compounds read high; B-score at 10 µM; 310,000 tested, 1.3% active; AID 2642;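 active = compounds whose thallium flux B-score, printed positive for inhibition, exceeds three library SD while starting fluorescence stays within three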;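 also: channel opened by potassium depolarization with thallium stimulus after 20 min compound exposure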
# KCNQ1 pot: potentiates or activates the human KCNQ1 potassium channel. B-score at 10 µM. 310,000 tested, 0.35% active. CHO-K1 KCNQ1, thallium flux FluxOR fluorescence; active compounds read high. AID 2648;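 active = fluorescence ratio B-score, a plate-corrected score, at least three library SD, with initial intensity B-score within 5 SD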
#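 Assay system: stable KCNQ1 CHO-K1 line; medium: assay buffer, equal DMSO in all wells; timing: 90 min dye loading and 20 min compound exposure, both at room temperature; technique: kinetic FluxOR thallium fluorescence, 10-s 1-Hz baseline, 110-s post-stimulus read; read-out basis: B score of baseline-normalized fluorescence ratio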
# KCNK9 block conf: confirmation of human KCNK9 potassium channel inhibitors. shares compounds with KCNK9 inh. HEK293 KCNK9 cells, FluxOR thallium flux fluorescence. inhibition, % at 10 µM. 4,900 tested, 43% active. AID 492992;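 active = thallium signal inhibited by more than 5 SD of the compound-free buffer control wells, on both duplicate plates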;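 also: 0% = assay buffer control wells without compound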
# Kir21 sel: selectivity of KCNK9 modulators against mouse Kir2.1; shares compounds with KCNK9 inh; Kir2.1 cells, FluxOR thallium flux fluorescence; inhibition, % at 10 µM; 4,900 tested, 4% active;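 active = thallium signal drop more than 5 SD beyond the mean of the no-compound control wells, seen in both duplicate plates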;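 also: signal is fluorescence rise after thallium addition divided by baseline fluorescence; plate controls were assay buffer only for no effect and full block by chlorpromazine control for full effect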
# HEK293 Tl ctr: non-induced cell nonspecific activity of KCNK9 modulators; 4,900 tested, 40% active; inhibition, % at 10 µM; AID 492997; shares compounds with KCNK9 inh; non-induced KCNK9-HEK293, FluxOR thallium flux;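 active = thallium signal drop beyond 5 SD of the untreated control mean, on both duplicate plates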;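 also: plate controls were buffer only IC0 wells for no effect and SID17386958 at its maximal inhibitory level for full effect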
# * marks the source's active call; other numbers are inactive results; i = inactive; . = not tested or not shown.
SMILES,hERG protect,KCNK9 inh,KCNK3 block,KCNQ1 block,KCNQ1 pot,KCNK9 block conf,Kir21 sel,HEK293 Tl ctr
O=C(COC(=O)c1c2c(nc3ccccc13)CCCC2)Nc1ccc2c(c1)OCO2,-31,-12*,i,i,i,48%*,i,i
COc1ccc(N2CCN(Cc3cc4c(cc3Br)OCCO4)CC2)cc1,-19,i,i,i,i,i,i,i
CCCS(=O)(=O)N1CCN=C1SCc1cccc2ccccc12,-12,i,i,i,i,i,i,i
Cc1cc(C)c(NC(=O)CNC(=O)COC(=O)/C=C/c2cccs2)c(C)c1,-16,i,i,i,i,.,.,.
Oc1ccc(N2CCN(c3ncnc4sc(-c5ccccc5)cc34)CC2)cc1,-6,i,i,i,i,.,.,.
CCNc1ccc(S(=O)(=O)NCCN(C)C)cc1[N+](=O)[O-],-3,i,i,i,i,.,.,.
COc1cccc(N=Nc2ccc(O)c3ncccc23)c1,16*,i,i,i,i,i,i,i
O=[N+]([O-])c1cc(-c2nc(-c3ccncc3)no2)cc([N+](=O)[O-])c1,-5,i,i,i,i,.,.,.
N#Cc1ccc(CN2CCN(C(=O)c3cc(C4CC4)nn3-c3ccccc3)CC2)cc1,.,.,i,.,.,.,.,.
COc1ccc(C(=O)/C(C#N)=N/Nc2ccccc2[N+](=O)[O-])cc1,-4,i,i,i,i,.,.,.
CCOc1cccc(CN2CCC(N3CCC(C(=O)NCC4CCCO4)CC3)CC2)c1 (stereo unspecified),-6,i,i,i,i,.,.,.
CC(C)(C)n1nc2c(c1NC(=O)COc1ccc(Cl)cc1)CSC2,-12,-11*,i,i,i,45%*,i,50%*
CC(C)NC(=O)c1onc(CSc2cccc3ccccc23)c1C(=O)O,-14,i,i,i,i,.,.,.
Cn1nc(C(=O)Nc2sc3c(c2C#N)CCCC3)ccc1=O,-11,i,i,i,i,.,.,.
CC(=O)Nc1ccc2c(c1)Cc1c-2cc(Br)c(N)c1Br,.,.,i,.,.,.,.,.
COc1ccc(C(C)C)cc1S(=O)(=O)N1CCN(c2ccccc2)CC1,-12,i,i,i,i,.,.,.
CC(=O)Nc1ccc2c(c1)C(=O)N(c1cccc3ccccc13)C2=O,-8,i,i,i,i,.,.,.
CCOC(=O)C1(CCc2ccccc2)CCN(Cc2cccc3nccnc23)CC1,-2,i,i,i,i,i,i,23%*
CC(NC(=O)CSCc1ccccc1Br)c1ccccc1 (stereo unspecified),-21,i,i,i,i,i,i,i
CCN1/C(=C/c2ccc3ccccc3[n+]2CC)C=Cc2ccccc21,-38,-18*,-9*,13*,i,86%*,94%*,59%*
CCN(C(=O)CSc1n[nH]c(-c2ccccc2)n1)c1c(N)n(Cc2ccccc2)c(=O)[nH]c1=O,.,.,i,.,.,.,.,.
Oc1ccc(Cl)cc1CNCc1ccc(Cl)cc1,.,.,i,.,.,.,.,.
COCCn1c(SCC(=O)NNC(=O)c2ccccc2)nc2ccccc21,.,.,i,.,.,.,.,.
COc1ccc(-c2cc(C)no2)cc1S(=O)(=O)N1CCOc2ccc(Cl)cc21,-5,i,i,i,i,.,.,.
Cc1nn(-c2ccccc2)c(C)c1C(=O)NCc1ccc(S(N)(=O)=O)cc1,2,i,i,i,i,.,.,.
SMILES,hERG protect,KCNK9 inh,KCNK3 block,KCNQ1 block,KCNQ1 pot,KCNK9 block conf,Kir21 sel,HEK293 Tl ctr
COC(=O)c1ccc(C(=O)OC)c(NC(=O)CN(C)Cc2ccccc2)c1,-20,-11*,i,i,i,71%*,i,36%*
C=CCOc1ccc(/C=C2\SC(=S)N(C(C(=O)O)c3ccccc3)C2=O)cc1 (stereo unspecified),-22,i,i,i,i,i,i,i
Cc1cccc2sc(NNC(=O)c3ccc(S(=O)(=O)N4CC(C)CC(C)C4)cc3)nc12 (stereo unspecified),-4,i,i,6*,i,i,i,i
CCn1c(N2CCN(S(=O)(=O)c3ccc(Cl)cc3)CC2)nc2ccccc21,5.8*,i,i,i,i,i,i,i
O=C(NCC[C@@H]1C[C@@H]2C=C[C@H]1C2)c1cc(COc2ccc(F)cc2F)on1,-8,-21*,i,i,i,40%*,i,38%*
COC(=O)c1cc(C(=O)NNC(=O)c2ccc3c(c2)OCO3)cc([N+](=O)[O-])c1,.,.,i,.,.,.,.,.
CCCCCCCc1ccc(-c2ccc(O)cc2)nc1,-3,i,i,i,i,i,i,i
CCOc1ccc(CN2CCN(Cc3cc4ccccc4[nH]3)CC2CCO)cc1 (stereo unspecified),-7,i,i,i,i,.,.,.
Cc1cc(C)c2nc(NNC(=O)c3ccc(S(=O)(=O)N4CC(C)CC(C)C4)cc3)sc2c1 (stereo unspecified),-12,i,i,i,i,i,i,i
NC(=O)C1CCN(C(=O)NC(=O)c2ccccc2)CC1,-10,i,i,i,i,.,.,.
Cc1cccc(NC(=O)CSc2nc3ccccc3nc2N2CCCC2)c1,-10,i,i,i,i,.,.,.
COc1ccc(NS(=O)(=O)c2ccc3nc(COc4cccc5ccccc45)[nH]c3c2)cc1,-17,i,i,i,i,i,i,i
Cc1ccccc1Nc1nc(N)nc(COC(=O)c2ccc([N+](=O)[O-])o2)n1,.,.,i,.,.,.,.,.
Cc1cc(OCC(=O)NCCCN(C)C)cc(C)c1Br,-7,i,i,i,i,.,.,.
O=C(OC1CCN(c2ncc(C(F)(F)F)cc2Cl)CC1)c1ccc(Cl)cc1,-9,i,i,i,i,i,i,i

# Bioassay records: PubChem BioAssay, Johns Hopkins Ion Channel Center
